Data taken from ChEMBL document CHEMBL2040757, “New N-arylamino biquinoline derivatives: synthesis, antimicrobial, antituberculosis, and antimalarial evaluation” (Eur J Med Chem, 2012).
Values after ≈ are worked out from the molar mass of the structure shown.

Columns and labels:
[1] = system: Mycobacterium tuberculosis; experiment: Growth inhibition of Mycobacterium tuberculosis H37Rv at 6.25 ug/mL after 12 to 28 days relative to control; format: functional
Escherichia coli = experiment: Antibacterial activity against Escherichia coli MTCC 443 by broth microdilution method; format: functional
How it was run: (§1)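 Broth microdilution per NCCLS, with serial dilutions in Mueller Hinton broth and DMSO as diluent. Tubes were incubated overnight at 37 °C. MIC was the lowest concentration giving no visible growth, with the control organism's MIC read to verify concentrations. Tubes without growth were subcultured overnight at 37 °C to judge bacteriostatic versus bactericidal action.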

Candida albicans = experiment: Antifungal activity against Candida albicans MTCC 227 by broth microdilution method; format: functional
Salmonella typhi = experiment: Antibacterial activity against Salmonella typhi MTCC 98 by broth microdilution method; format: functional, Salmonella enterica subsp. enterica serovar Typhi; conditions: Salmonella enterica
Bacillus subtilis = experiment: Antibacterial activity against Bacillus subtilis MTCC 441 by broth microdilution method; format: functional; how it was run: as §1
Vibrio cholerae = experiment: Antibacterial activity against Vibrio cholerae MTCC 3906 by broth microdilution method; format: functional
Aspergillus fumigatus = experiment: Antifungal activity against Aspergillus fumigatus MTCC 3008 by broth microdilution method; format: functional
Streptococcus pneumoniae = experiment: Antibacterial activity against Streptococcus pneumoniae MTCC 1936 by broth microdilution method; format: functional; how it was run: as §1
Plasmodium falciparum = experiment: Antimalarial activity against trophozoite stage of chloroquine-sensitive Plasmodium falciparum 3D7 infected in human erythrocytes after 48 hrs; format: functional, organism-based; conditions: 3D7, 48 h
How it was run: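 Parasites were kept in continuous culture in A+ human erythrocytes in RPMI with 10% human serum. Sorbitol-synchronized trophozoites at 1–2% parasitaemia and 2.5% haematocrit were exposed to serial dilutions (maximum 1 mg/ml; 0.02% final DMSO) for 48 h at 37 °C. Growth inhibition was measured; chloroquine and quinine served as positive controls. IC50 came from duplicate experiments.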

Clostridium tetani = experiment: Antibacterial activity against Clostridium tetani MTCC 449 by broth microdilution method; format: functional

Row | SMILES | inhibition at 6.25 µg/mL [1] [%] | MIC (Escherichia coli) [µg/mL] | MIC (Candida albicans) [µg/mL] | MIC (Salmonella typhi) [µg/mL] | MIC (Bacillus subtilis) [µg/mL] | MIC (Vibrio cholerae) [µg/mL] | MIC (Aspergillus fumigatus) [µg/mL] | MIC (Streptococcus pneumoniae) [µg/mL] | IC50 (Plasmodium falciparum) [µg/mL] | MIC (Clostridium tetani) [µg/mL]
1 | COc1ccc2nc(Cl)c(C3C(C#N)=C(N)N(Nc4ccc(Cl)cc4)C4=C3C(=O)CC(C)(C)C4)cc2c1 (stereo not given) | 21 | 250 (≈ 468 µM) | > 1000 | 100 (≈ 187 µM) | 100 (≈ 187 µM) | 100 (≈ 187 µM) | > 1000 | 100 (≈ 187 µM) | 0.009 (≈ 0.0168 µM) | 200 (≈ 374 µM)
2 | CC1(C)CC(=O)C2=C(C1)N(Nc1ccc(Cl)cc1)C(N)=C(C#N)C2c1cc2ccccc2nc1Cl (stereo not given) | 22 | 200 (≈ 396 µM) | 250 (≈ 496 µM) | 500 (≈ 991 µM) | 500 (≈ 991 µM) | 500 (≈ 991 µM) | 500 (≈ 991 µM) | 500 (≈ 991 µM) | 0.42 (≈ 0.833 µM) | 250 (≈ 496 µM)
3 | COc1ccc2nc(Cl)c(C3C(C#N)=C(N)N(Nc4ccc(F)cc4)C4=C3C(=O)CC(C)(C)C4)cc2c1 (stereo not given) | 22 | 125 (≈ 241 µM) | 250 (≈ 483 µM) | 125 (≈ 241 µM) | 250 (≈ 483 µM) | 100 (≈ 193 µM) | 500 (≈ 965 µM) | 200 (≈ 386 µM) | 0.25 (≈ 0.483 µM) | 500 (≈ 965 µM)
